Columns and labels:
Rattus norvegicus [1] = species: Rattus norvegicus; assay: Anti-oxytocic activity in rat uterus pA2 value is negative logarithm of effective dose (ED); type: functional, organism-based; settings: read-out: pA2 (converted)
Rattus norvegicus [2] = species: Rattus norvegicus; assay: Anti-oxytocic activity on isolated rat uterus in presence of 0.5 mM of Mg2+. pA2 value is negative logarithm of effective dose (ED); type: functional; settings: read-out: pA2 (converted)
Outline: (§1)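 Isolated rat uterus, with USP posterior pituitary reference standard as agonist. Antagonism expressed as pA2.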

Rattus norvegicus [3] = assay: Compound was evaluated in vivo for anti-vasopressor activity in rats and pA2 value is negative logarithm of effective dose (ED); type: functional, organism-based; settings: read-out: pA2 (converted)
Outline: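 Intravenous vasopressor assay in phenoxybenzamine-treated rats under urethane anaesthesia, agonist USP posterior pituitary reference standard. ED is the dose (nmol/kg) that reduces the response to 2x units of agonist to that of 1x unit given before antagonist. […] Means ± SE, number of assays given.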

Rattus norvegicus [4] = species: Rattus norvegicus; assay: Antidiuretic activity in rats and pA2 value is negative logarithm of effective dose (ED); type: functional, organism-based; settings: Urine, read-out: pA2 (converted)
Outline: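 Antidiuretic assay in rats under ethanol anaesthesia against the USP posterior pituitary reference standard. Standard given 20 min after antagonist, or 10 min for analogues lacking agonism. Each peptide given at a high and a low dose. ED is the dose (nmol/kg) that cuts the response to 2x units of agonist to the response to 1x unit given before antagonist. […] Means ± SE, n assays.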

Rattus norvegicus [5] = species: Rattus norvegicus; assay: In vitro anti-oxytocic activity on isolated rat uteri in absence of Mg2+. pA2 value is negative logarithm of effective dose (ED); type: functional; settings: read-out: pA2 (converted); outline: as §1
Rattus norvegicus [6] = assay: Evaluated in vivo for logarithm effective dose (ED); type: functional, organism-based
Rattus norvegicus [7] = assay: Compound was evaluated in vivo for anti-oxytocic activity in rat uterus. pA2 value is negative logarithm of effective dose (ED); type: functional, organism-based; settings: read-out: pA2 (converted)
Outline: (§2)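 Rat uterus in situ, with synthetic oxytocin as agonist. ED is the dose (nmol/kg) that lowers the response to 2x units of agonist to that of 1x unit given before antagonist.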

Rattus norvegicus [8] = species: Rattus norvegicus; assay: Anti-oxytocic activity on isolated rat uterus in absence of Mg2+. pA2 value is negative logarithm of effective dose (ED); type: functional; settings: read-out: pA2 (converted); outline: as §1
Rattus norvegicus [9] = assay: Compound was evaluated in vivo for anti-oxytocic activity in rat uteri. pA2 value is negative logarithm of effective dose (ED); type: functional, organism-based; settings: read-out: pA2 (converted); outline: as §2

Row | SMILES | Kb (Rattus norvegicus [1]) [nM] | Kb (Rattus norvegicus [2]) [nM] | Kb (Rattus norvegicus [3]) [nM] | Kb (Rattus norvegicus [4]) [nM] | Kb (Rattus norvegicus [5]) [nM] | in vivo pA2 effective dose (as concentration) (Rattus norvegicus [6]) [µM] | Kb (Rattus norvegicus [7]) [nM] | Kb (Rattus norvegicus [8]) [nM] | Kb (Rattus norvegicus [9]) [nM]
1 | CC[C@@H]1NC(=O)[C@H](Cc2ccccc2)NC(=O)[C@@H]([C@H](C)CC)NC(=O)CC2(CCCCC2)SSC[C@@H](C(=O)N2CCC[C@H]2C(=O)N[C@@H](CCCN=C(N)N)C(=O)NCC(N)=O)NC(=O)[C@H](CC(N)=O)NC1=O | 224 | 93.3 | 186 | 6.03 | 32.4 | – | – | – | –
2 | CC[C@@H](C)[C@H]1NC(=O)CC2(CCCCC2)SSC[C@@H](C(=O)N2CCC[C@H]2C(=O)N[C@@H](CCCN=C(N)N)C(=O)NCC(N)=O)NC(=O)[C@H](CC(N)=O)NC(=O)[C@H]([C@@H](C)O)NC(=O)[C@H](Cc2ccccc2)NC1=O | – | 20.4 | – | 12.3 | – | 0.148 | 135 | 7.94 | –
3 | CC[C@@H](C)[C@H]1NC(=O)CC2(CCCCC2)SSC[C@@H](C(=O)N2CCC[C@H]2C(=O)N[C@@H](CCCN=C(N)N)C(=O)NCC(N)=O)NC(=O)[C@H](CC(N)=O)NC(=O)[C@H]([C@@H](C)CC)NC(=O)[C@H](Cc2ccccc2)NC1=O | – | 15.1 | 380 | 9.12 | – | – | – | 33.9 | 126

From ChEMBL document CHEMBL1122629, “Potent and selective antagonists of the antidiuretic responses to arginine-vasopressin based on modifications of [1-(beta-mercapto-beta,beta-pentamethylenepropionic acid),2-D-isoleucine,4- valine]arginine-vasopressin at position 4” (J Med Chem, 1984)
